Assay outcomes from PubChem BioAssay.
Compounds with a hit are over-represented: about 3.1% of the library has one in this group of screens.
KCNQ1 pot – human KCNQ1 channel potentiation or activation | CHO-K1 KCNQ1, thallium flux FluxOR fluorescence; hits give high values | B-score at 10 µM | hit rate 0.35% among 310,000 | AID 2648;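 active means fluorescence ratio B-score, a plate-corrected score, at least three library SD, with initial intensity B-score within 5 SD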
Target sequence (P51787 whole entry, looked up): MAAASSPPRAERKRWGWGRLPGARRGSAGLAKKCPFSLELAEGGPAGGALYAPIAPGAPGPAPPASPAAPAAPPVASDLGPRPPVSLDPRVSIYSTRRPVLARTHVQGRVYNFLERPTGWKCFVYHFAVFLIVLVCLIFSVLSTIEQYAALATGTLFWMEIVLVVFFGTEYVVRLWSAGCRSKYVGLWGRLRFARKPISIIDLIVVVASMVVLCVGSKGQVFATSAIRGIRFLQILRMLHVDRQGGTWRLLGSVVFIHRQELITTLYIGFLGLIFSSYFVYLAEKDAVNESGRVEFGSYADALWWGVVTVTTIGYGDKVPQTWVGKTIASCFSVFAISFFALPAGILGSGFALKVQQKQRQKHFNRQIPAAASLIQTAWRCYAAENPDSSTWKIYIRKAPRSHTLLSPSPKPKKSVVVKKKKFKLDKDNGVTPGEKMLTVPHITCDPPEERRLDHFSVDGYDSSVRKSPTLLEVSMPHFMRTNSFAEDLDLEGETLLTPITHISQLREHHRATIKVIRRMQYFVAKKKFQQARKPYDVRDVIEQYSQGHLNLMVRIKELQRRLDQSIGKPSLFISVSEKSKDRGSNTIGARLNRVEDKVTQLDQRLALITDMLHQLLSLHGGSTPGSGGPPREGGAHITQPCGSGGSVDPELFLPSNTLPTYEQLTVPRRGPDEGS
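Schedule – 37 °C overnight plating, 90-min dark dye load, 20-min compound pretreatment · System – stable KCNQ1 CHO-K1 line · Probe or stimulus – thallium- and potassium-containing depolarizing buffer · Measured by – kinetic FluxOR fluorescence, 10 s baseline plus 110 s post-stimulus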
KCNK9 block – blocks the human KCNK9 two-pore domain potassium channel; Q9NPC2; HEK293 KCNK9, FluxOR thallium flux fluorescence; hits give low values; B-score at 10 µM; hit rate 1.2% among 310,000; AID 488922;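 active means ratio B-score over 3 SD below the library mean, with starting fluorescence within 5 SD of its mean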;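 further: negative B-score means less thallium flux so channel inhibition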
hERG protect – shields human hERG channel from block by proarrhythmic agents; Q12809; CHO-hERG, FluxOR thallium flux, dofetilide IC70 present; activation (rescue from dofetilide block), less the hit threshold, % at 10 µM; hit rate 0.51% among 310,000; AID 1511;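 active means activation above the mean of controls blocked by dofetilide plus 5 SD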;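 further: thallium influx through hERG after potassium depolarization seen as dye fluorescence rise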
KCNQ1 inh – human KCNQ1 channel inhibition; P51787; CHO-K1 KCNQ1, FluxOR thallium flux fluorescence; hits give high values; B-score at 10 µM; hit rate 1.3% among 310,000; AID 2642;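 active means compounds whose thallium flux B-score, printed positive for inhibition, exceeds three library SD while starting fluorescence stays within three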;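 further: channel opened by potassium depolarization with thallium stimulus after 20 min compound exposure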
KCNK3 inh – human KCNK3 channel inhibition, primary screen; CHO-KCNK3 thallium flux, FluxOR fluorescence; hits give low values; hit rate 0.84% among 340,000; O14649; B-score at 10 µM;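 active means B-score under library mean minus 4 SD, starting fluorescence ratio at most library mean plus 5 SD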;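 further: more negative B-score means stronger inhibition of thallium flux through KCNK3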
* hit, by the source's call; i = inactive; nt = no result shown.

SMILES	KCNQ1 pot	KCNK9 block	hERG protect	KCNQ1 inh	KCNK3 inh
Cc1cc(NC(=O)CSc2ncnc3c2cnn3-c2cccc(Cl)c2)no1	i	i	-14	i	i
CC1CC(C)CN(c2ccc(C(=O)OCC(=O)NC3CCCc4ccccc43)cc2[N+](=O)[O-])C1 (stereo not drawn)	i	-6.7*	-13	i	i
CCC(=NOCc1ccccc1)C(=O)NNS(=O)(=O)c1ccc(C)cc1	nt	nt	nt	nt	i
Cc1sc(-c2c(C#N)c(N)nc3c2CCCCCC3)cc1[N+](=O)[O-]	i	i	-15	i	i
CCCn1nc(C(=O)N2CCN(S(=O)(=O)c3ccc(C)c(C)c3)CC2)c2ccccc2c1=O	nt	nt	nt	nt	-9.5*
CN(N=Nc1nc[nH]c1C(=O)NN)C1CCCCC1	nt	nt	nt	nt	i
CCOc1ccccc1NC(=S)NC(=O)c1ccco1	11*	i	1	i	i
COc1ccc(Cc2nnc(SCC(=O)Nc3cc(Cl)ccc3C)[nH]c2=O)cc1	i	i	-14	i	i
Cc1ccc(-c2csc(NC(=O)C3=COCCO3)n2)cc1	i	i	-5	i	i
O=C(Nc1ccc2c(c1)OCCO2)C1CCN(C(=O)c2ccc(Br)cc2)CC1	i	i	-3	i	i
COc1ccc2ccccc2c1C1CC(=O)N2CN(C)CSC2=C1C#N (stereo not drawn)	i	i	-17	6*	i
COc1ccc(C(=O)Nn2c(SCC(=O)c3ccccc3)nc3ccccc3c2=O)cc1	i	i	-20	i	i
CCOC(=O)N1CCN(C(=O)COC(=O)c2cc(Cl)c(O)c(Cl)c2)CC1	i	i	8.1*	i	i
COc1ccccc1/C=N/Nc1cc(N(C)C)nc(N(C)C)n1	i	i	-7	6*	i
CC(=O)N1CCc2c(sc(NC(=O)CS(=O)(=O)c3ccc(F)cc3)c2C(N)=O)C1	i	i	1	i	i
Cc1ccc(S(=O)(=O)N(C)C)cc1-n1c(SCC(=O)Nc2ccccc2)nc2ccccc2c1=O	i	-7.9*	-12	i	i
O=C(Cn1cc(CNC(=O)C2CCCCC2)nn1)Nc1cc(C(F)(F)F)ccc1Cl	nt	nt	nt	nt	i
COc1ccc(NC(=O)CN2C(=O)COc3ccc(S(=O)(=O)N4CCCCCC4)cc32)cc1	i	i	-10	i	i
CC(NS(=O)(=O)c1cc(C(F)(F)F)ccc1Cl)C(=O)N(C)C1CCN(C)CC1 (stereo not drawn)	nt	nt	nt	nt	i
COc1ccccc1CSc1nc2c(c(=O)n(C)c(=O)n2C)n1C	i	i	-9	i	i
CCOC(=O)N1CCC(N2CCN(c3cc(C)ccc3C)CC2)CC1	i	i	-8	i	i
Cc1ccc(NC(=O)c2cccc3cccnc23)cc1	i	-7.6*	-8	i	i
CC(Oc1ccc(Br)cc1Br)C(=O)Nc1cccnc1 (stereo not drawn)	i	i	12*	i	i
CCCCCCCN1C(Nc2ccccc2)=NC[C@@H]1CC(C)C	i	i	-14	7*	i
COc1ccc(CCNC(=O)c2cc(C(=O)c3cc(Cl)ccc3O)cn(CCc3ccc(OC)cc3)c2=O)cc1	i	i	-22	8*	i
SMILES	KCNQ1 pot	KCNK9 block	hERG protect	KCNQ1 inh	KCNK3 inh
O=C(Nc1ccccc1)c1ccc2nc(-c3ccco3)c(-c3ccco3)nc2c1	i	i	-10	i	i
NS(=O)(=O)c1ccc(CCNC(=O)c2ccc[nH]c2=S)cc1	i	i	-10	i	i
CCn1cc(C(=O)OCC(=O)OC2CC(C)CCC2C(C)C)c(=O)c2ccc(C)nc21 (stereo not drawn)	i	i	-18	i	-11*
CCC(Sc1ncccc1C(=O)Oc1cccc([N+](=O)[O-])c1)C(=O)Nc1ccccc1OC (stereo not drawn)	i	-7.9*	-8	i	i
CCc1cc2c(=O)n(Cc3ccco3)c(SCC(=O)N3CCCc4ccccc43)nc2s1	i	i	-7	6*	i
CC(C)c1ccc(C2C3CSCC=C3C(C#N)=C(N)C2(C#N)C#N)cc1 (stereo not drawn)	i	i	-20	12*	nt
Cc1ccc(NC(=O)CSCC(=O)Nc2cccc3ncccc23)cc1	i	i	-17	i	i
O=C(O)c1cc(-c2cccc([N+](=O)[O-])c2)n[nH]1	i	i	49*	i	i
O=S(=O)(NCCCN1CCOCC1)c1ccc(Cl)s1	i	i	-6	i	i
COc1ccccc1CC(=O)OC(C)C(=O)Nc1ccc(S(=O)(=O)N2CCCCC2)cc1 (stereo not drawn)	nt	nt	nt	nt	i
Nn1c(=S)[nH]c2sc3c(c2c1=O)CCCC3	i	i	-3	i	i
CCOc1cc(C)c(-c2onc(C(F)(F)F)c2-c2csc(C)n2)c(O)c1	i	i	-18	8*	i
CCOC(=O)C1CCCN(C(=O)c2cc(Nc3ccc(OC)c(OC)c3)nc3ccccc23)C1 (stereo not drawn)	i	i	-7	i	i
COc1cc(NS(=O)(=O)c2ccc(NC(=O)Cc3ccccc3)cc2)nc(OC)n1	i	i	-6	i	i
O=C(NCC(c1ccco1)N1CCc2ccccc2C1)C(=O)Nc1ccc(F)cc1F (stereo not drawn)	i	i	-7	i	i
CCOC(=O)N/N=C/c1c(C)nn(-c2ccccc2Cl)c1Cl	i	-8.1*	1	i	i
C=CCNc1nc(Nc2ccc([N+](=O)[O-])cc2)nc(N2CCCC2)n1	i	i	-20	8*	i
COc1ccccc1C=NNC(=O)c1ccccc1OCCOc1ccccc1	nt	nt	nt	nt	-10*
O=C(Nc1cc(C(F)(F)F)ccc1Cl)C(NCc1ccccc1)c1ccccc1 (stereo not drawn)	i	-7.1*	-21	11*	i
CCC/C=C(\CCC)C(NC(=O)c1ccc(C(F)(F)F)cc1)c1ccccc1 (stereo not drawn)	i	i	-12	6*	nt
CC(C)(C)NC(=O)C[C@H]1C[C@H](C(=O)N2CCCCC2)[C@@]2(C)c3[nH]c4ccc(Cl)cc4c3CCN2C1=O	nt	nt	nt	nt	i
Cc1nn(C)c(C)c1CNC(=O)Nc1ccc(Cl)cc1	i	i	-21	i	i
CSCCC(NC(=O)c1ccccc1Cl)C(=O)N1CCCCC1 (stereo not drawn)	nt	nt	nt	nt	i
O=C1OCC2=C1C(c1ccc(F)cc1)Sc1ccccc1N2 (stereo not drawn)	i	i	6.0*	i	i
CC(c1ccccc1)N(CCC(c1ccccc1)C1CCOC(C)(C)C1)C(=O)c1ccco1 (stereo not drawn)	i	i	-37	9*	i
O=C(COC(=O)C1C2CC3OC(=O)C1C3C2)Nc1ccc(Cl)cc1 (stereo not drawn)	17*	i	12*	i	i
